Measured values taken from ChEMBL document CHEMBL1148778, “Synthesis and characterization of nonsteroidal glucocorticoid receptor modulators for multiple myeloma” (J Med Chem, 2007).

Key:
Glucocorticoid receptor [1] = target: T1, Glucocorticoid receptor (Homo sapiens, UniProt P04150); assay: Antagonist activity at human GR expressed in CV1 cells by GRE activation assay; assay type: functional, cell-based, CV-1
T1 sequence (P04150 whole entry): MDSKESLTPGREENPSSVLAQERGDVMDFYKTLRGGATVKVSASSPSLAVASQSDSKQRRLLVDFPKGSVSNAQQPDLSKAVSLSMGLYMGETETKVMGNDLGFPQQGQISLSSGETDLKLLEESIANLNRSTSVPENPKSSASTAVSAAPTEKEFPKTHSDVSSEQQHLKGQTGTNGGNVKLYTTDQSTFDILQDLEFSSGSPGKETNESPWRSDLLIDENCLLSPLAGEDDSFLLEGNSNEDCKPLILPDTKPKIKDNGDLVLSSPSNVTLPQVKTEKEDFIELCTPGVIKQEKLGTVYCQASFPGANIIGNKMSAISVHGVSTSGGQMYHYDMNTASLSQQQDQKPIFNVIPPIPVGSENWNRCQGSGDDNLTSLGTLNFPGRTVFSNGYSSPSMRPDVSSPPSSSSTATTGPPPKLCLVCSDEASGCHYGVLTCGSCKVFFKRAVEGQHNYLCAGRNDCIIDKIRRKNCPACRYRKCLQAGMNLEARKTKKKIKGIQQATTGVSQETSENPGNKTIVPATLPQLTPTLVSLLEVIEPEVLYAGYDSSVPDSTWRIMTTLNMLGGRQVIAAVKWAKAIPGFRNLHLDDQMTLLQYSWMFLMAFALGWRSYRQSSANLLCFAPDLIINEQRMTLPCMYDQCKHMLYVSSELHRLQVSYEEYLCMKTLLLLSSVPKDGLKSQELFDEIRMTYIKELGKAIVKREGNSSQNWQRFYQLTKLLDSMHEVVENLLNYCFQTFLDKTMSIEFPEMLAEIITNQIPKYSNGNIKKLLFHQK

Glucocorticoid receptor [2] = target: T1, Glucocorticoid receptor; assay: Agonist activity at human GR expressed in CV1 cells by GRE activation assay; assay type: functional, cell-based, CV-1
Glucocorticoid receptor [3] = target: T1, Glucocorticoid receptor; assay: Activity at human GR expressed in NHDFneo cells assessed as inhibition of IL-6 production; assay type: cell-based
RPMI-8226 [4] = assay: Antiproliferative activity against human RPMI8226 cells after 4 days; assay type: functional, cell-based; conditions: RPMI-8226, 96 h
RPMI-8226 [5] = assay: Antiproliferative activity against human RPMI8226 cells after 4 days relative to Dexamethasone; assay type: functional
Glucocorticoid receptor [6] = target: T1, Glucocorticoid receptor; assay: Binding affinity to GR
Progesterone receptor = target: T2, Progesterone receptor (Homo sapiens, UniProt P06401); assay: Binding affinity to PR
T2 sequence (P06401 whole entry): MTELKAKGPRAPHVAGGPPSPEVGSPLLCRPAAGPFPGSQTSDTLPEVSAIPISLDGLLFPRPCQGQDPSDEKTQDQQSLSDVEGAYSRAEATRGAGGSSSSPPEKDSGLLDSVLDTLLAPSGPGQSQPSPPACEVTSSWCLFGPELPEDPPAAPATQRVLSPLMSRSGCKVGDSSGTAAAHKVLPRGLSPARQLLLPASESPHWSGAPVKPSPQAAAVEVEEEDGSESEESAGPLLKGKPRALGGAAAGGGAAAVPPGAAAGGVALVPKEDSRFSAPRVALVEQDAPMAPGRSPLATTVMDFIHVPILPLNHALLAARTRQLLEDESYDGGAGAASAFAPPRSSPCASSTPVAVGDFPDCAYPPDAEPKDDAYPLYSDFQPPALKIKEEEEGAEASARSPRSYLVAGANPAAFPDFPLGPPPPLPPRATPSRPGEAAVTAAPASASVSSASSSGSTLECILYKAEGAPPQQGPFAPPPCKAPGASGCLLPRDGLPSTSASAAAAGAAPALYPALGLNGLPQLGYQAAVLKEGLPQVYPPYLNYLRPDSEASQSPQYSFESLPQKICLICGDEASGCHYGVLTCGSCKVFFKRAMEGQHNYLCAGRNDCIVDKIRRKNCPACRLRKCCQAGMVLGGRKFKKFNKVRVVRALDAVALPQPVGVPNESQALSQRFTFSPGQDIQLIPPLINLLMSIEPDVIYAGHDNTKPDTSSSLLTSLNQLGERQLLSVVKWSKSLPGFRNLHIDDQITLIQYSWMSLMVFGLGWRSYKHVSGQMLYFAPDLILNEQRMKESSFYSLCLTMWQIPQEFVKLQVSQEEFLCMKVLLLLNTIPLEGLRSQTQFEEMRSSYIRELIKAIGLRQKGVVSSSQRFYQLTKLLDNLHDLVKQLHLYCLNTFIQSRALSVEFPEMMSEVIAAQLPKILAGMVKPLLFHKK
In short: (§1)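 Competitive binding assays on PR and MR. Values are means of at least three separate experiments, each with triplicate determinations, ± SEM. A value without SEM comes from a single determination.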

[7] = target: T3, Mineralocorticoid receptor (Homo sapiens, UniProt P08235); assay: Binding affinity to MR; in short: as §1
T3 sequence (P08235 whole entry): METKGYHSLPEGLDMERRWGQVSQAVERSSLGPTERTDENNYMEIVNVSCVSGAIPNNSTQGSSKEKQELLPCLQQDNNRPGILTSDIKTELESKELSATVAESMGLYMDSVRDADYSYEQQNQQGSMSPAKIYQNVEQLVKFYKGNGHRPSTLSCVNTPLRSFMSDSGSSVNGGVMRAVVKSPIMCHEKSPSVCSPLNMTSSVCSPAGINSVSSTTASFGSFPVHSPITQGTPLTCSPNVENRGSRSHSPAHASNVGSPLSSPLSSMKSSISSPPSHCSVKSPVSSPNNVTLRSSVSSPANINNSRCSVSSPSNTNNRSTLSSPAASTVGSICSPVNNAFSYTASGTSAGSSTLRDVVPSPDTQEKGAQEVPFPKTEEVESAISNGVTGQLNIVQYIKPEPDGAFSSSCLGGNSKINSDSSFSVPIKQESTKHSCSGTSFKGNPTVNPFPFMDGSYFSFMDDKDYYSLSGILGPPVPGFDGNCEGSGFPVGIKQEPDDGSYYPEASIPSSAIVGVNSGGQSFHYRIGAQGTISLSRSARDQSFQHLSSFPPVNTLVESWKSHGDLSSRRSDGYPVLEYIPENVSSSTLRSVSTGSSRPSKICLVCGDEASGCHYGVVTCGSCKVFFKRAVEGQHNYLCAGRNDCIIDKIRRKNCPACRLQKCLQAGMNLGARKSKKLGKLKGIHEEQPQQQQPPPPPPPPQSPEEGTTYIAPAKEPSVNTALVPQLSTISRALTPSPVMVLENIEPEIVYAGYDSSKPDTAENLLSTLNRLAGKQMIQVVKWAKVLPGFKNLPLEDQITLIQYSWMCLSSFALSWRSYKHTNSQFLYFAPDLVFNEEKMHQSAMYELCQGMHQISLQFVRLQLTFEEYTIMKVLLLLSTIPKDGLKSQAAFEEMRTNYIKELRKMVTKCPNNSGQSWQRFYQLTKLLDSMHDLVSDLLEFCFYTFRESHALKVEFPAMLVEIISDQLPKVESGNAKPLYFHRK

Androgen receptor = target: T4, Androgen receptor (Homo sapiens, UniProt P10275); assay: Binding affinity to AR
T4 sequence (P10275 whole entry): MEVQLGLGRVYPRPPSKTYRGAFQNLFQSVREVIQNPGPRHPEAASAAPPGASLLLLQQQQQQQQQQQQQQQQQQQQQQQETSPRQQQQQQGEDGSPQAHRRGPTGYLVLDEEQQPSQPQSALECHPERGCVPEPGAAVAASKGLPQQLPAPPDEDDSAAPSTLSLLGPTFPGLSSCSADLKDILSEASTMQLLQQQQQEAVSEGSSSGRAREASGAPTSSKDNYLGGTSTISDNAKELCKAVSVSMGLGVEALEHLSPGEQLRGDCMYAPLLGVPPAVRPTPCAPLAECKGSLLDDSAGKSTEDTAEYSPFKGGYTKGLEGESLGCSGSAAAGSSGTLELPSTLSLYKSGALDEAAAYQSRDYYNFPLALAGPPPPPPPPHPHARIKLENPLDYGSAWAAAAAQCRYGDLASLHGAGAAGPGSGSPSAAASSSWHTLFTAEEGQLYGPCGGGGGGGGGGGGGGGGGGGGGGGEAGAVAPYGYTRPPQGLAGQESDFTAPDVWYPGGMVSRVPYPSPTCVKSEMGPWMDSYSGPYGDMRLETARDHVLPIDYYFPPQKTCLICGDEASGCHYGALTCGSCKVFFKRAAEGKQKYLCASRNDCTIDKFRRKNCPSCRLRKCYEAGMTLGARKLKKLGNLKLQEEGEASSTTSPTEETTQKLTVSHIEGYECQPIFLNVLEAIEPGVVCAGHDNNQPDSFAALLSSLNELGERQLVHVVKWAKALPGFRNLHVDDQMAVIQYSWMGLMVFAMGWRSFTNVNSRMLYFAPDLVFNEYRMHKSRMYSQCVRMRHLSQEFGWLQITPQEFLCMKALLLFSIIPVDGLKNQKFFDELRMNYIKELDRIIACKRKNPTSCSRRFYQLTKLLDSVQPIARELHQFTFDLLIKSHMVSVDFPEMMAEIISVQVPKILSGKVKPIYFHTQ

RPMI-8226 [8] = assay: Inhibition of tumor growth in human RPMI8226 cells xenografted nude mouse at 3 mg/kg, po after 4 weeks relative to Dexamethasone; assay type: functional
RPMI-8226 [9] = assay: Inhibition of tumor growth in human RPMI8226 cells xenografted nude mouse at 10 mg/kg, po after 4 weeks relative to Dexamethasone; assay type: functional
RPMI-8226 [10] = assay: Inhibition of tumor growth in human RPMI8226 cells xenografted nude mouse at 30 mg/kg, po after 4 weeks relative to Dexamethasone; assay type: functional

Compound	EC50 (Glucocorticoid receptor [1]) [nM]	EC50 (Glucocorticoid receptor [2]) [nM]	IC50 (Glucocorticoid receptor [3]) [nM]	IC50 (RPMI-8226 [4]) [nM]	Efficacy (RPMI-8226 [5]) [%]	further results
CCCCC(O)c1ccsc1/C=C1\Oc2ccc(O)c(OC)c2-c2ccc3c(c21)C(C)=CC(C)(C)N3 (racemic)	0.6					
COc1c(O)ccc2c1-c1ccc3c(c1/C(=C/c1sccc1CNCC(F)(F)F)O2)C(C)=CC(C)(C)N3		0.5	0.9	18	96	
CC/C=C(\C)c1ccsc1/C=C1\Oc2ccc(O)c(OC)c2-c2ccc3c(c21)C(C)=CC(C)(C)N3		0.5	6.1	22	94	Ki (Glucocorticoid receptor [6]): 4.4 nM; Ki (Progesterone receptor): 57 nM; Ki [7]: 42 nM; Ki (Androgen receptor): 346 nM
COc1c(O)ccc2c1-c1ccc3c(c1/C(=C/c1sccc1C(O)C(F)(F)F)O2)C(C)=CC(C)(C)N3 (single isomer, unassigned; (+))	0.2					
COc1c(O)ccc2c1-c1ccc3c(c1/C(=C/c1sccc1C(C)=O)O2)C(C)=CC(C)(C)N3		0.6	0.3	16	95	
COc1c(O)ccc2c1-c1ccc3c(c1/C(=C/c1sccc1COCCO)O2)C(C)=CC(C)(C)N3		1.6	1	22	98	
COc1c(O)ccc2c1-c1ccc3c(c1/C(=C/c1sccc1C(O)C(F)(F)F)O2)C(C)=CC(C)(C)N3 (stereo in doubt; (-)-15)	1.4					
COC(=O)c1ccsc1/C=C1\Oc2ccc(O)c(OC)c2-c2ccc3c(c21)C(C)=CC(C)(C)N3		1.4	1.8	27	95	
COc1c(O)ccc2c1-c1ccc3c(c1/C(=C/c1sccc1C(=O)N1CCCCC1)O2)C(C)=CC(C)(C)N3		0.3	1	16	95	
COc1c(O)ccc2c1-c1ccc3c(c1/C(=C/c1sccc1C(O)C(F)(F)F)O2)C(C)=CC(C)(C)N3 (racemic)	0.3					Ki (Glucocorticoid receptor [6]): 1.4 nM; Ki (Progesterone receptor): 1780 nM; Ki [7]: 670 nM; Ki (Androgen receptor): 1900 nM; Efficacy (RPMI-8226 [8]): 52%; Efficacy (RPMI-8226 [9]): 89%; Efficacy (RPMI-8226 [10]): 97%
CCO/N=C(\C)c1ccsc1/C=C1\Oc2ccc(O)c(OC)c2-c2ccc3c(c21)C(C)=CC(C)(C)N3	1.9	0.4	0.5	16	98	
COc1c(O)ccc2c1-c1ccc3c(c1/C(=C/c1sccc1C(=O)C1CCCCC1)O2)C(C)=CC(C)(C)N3	0.4					
COc1c(O)ccc2c1-c1ccc3c(c1/C(=C/c1sccc1/C(C)=N/O)O2)C(C)=CC(C)(C)N3		5	1.1	9.9	96	Ki (Glucocorticoid receptor [6]): 0.6 nM; Ki (Progesterone receptor): 790 nM; Ki [7]: 21 nM; Ki (Androgen receptor): 290 nM
COc1c(O)ccc2c1-c1ccc3c(c1/C(=C/c1sccc1C#N)O2)C(C)=CC(C)(C)N3		0.2	0.8	14	87	
C[C@@H]1C[C@H]2[C@@H]3CCC4=CC(=O)C=C[C@]4(C)[C@@]3(F)[C@@H](O)C[C@]2(C)[C@@]1(O)C(=O)CO [DEXAMETHASONE]				6.5	100	
COc1c(O)ccc2c1-c1ccc3c(c1/C(=C/c1sccc1C(C)O)O2)C(C)=CC(C)(C)N3 (racemic)	1.3					Ki (Glucocorticoid receptor [6]): 1.2 nM; Ki (Progesterone receptor): 2290 nM; Ki [7]: 410 nM; Ki (Androgen receptor): 1530 nM
